For ten molecules, IC50 and MIC results are on record in ChEMBL document CHEMBL3352204, “Cytotoxic and Antibacterial Quinone Sesquiterpenes from a Myrothecium Fungus” (J Nat Prod, 2014).

pIC50: −log10 of the molar value. Values after ≈ are worked out from the molar mass of the structure shown. Active and inactive are the calls of the source. Bounds are passed on as bounds.

In one assay the test system is HeLa. As to the kind of experiment: Cytotoxicity against human HeLa cells assessed as inhibition of cell growth after 72 hrs by MTT assay. Format: functional, cell-based. The method, boiled down: (§1)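 Cells grown in RPMI-1640 with 10% FBS at 37 °C under 5% CO2, seeded at 5 × 10^4 cells/mL and allowed about 24 h to attach. Medium was replaced and compound in DMSO added at final 0.016–50 μg/mL (5-fold steps), in quadruplicate, for 72 h. MTT was then given for 4 h, formazan dissolved in DMSO and OD read at 570 nm. IC50 obtained by nonlinear logistic regression.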
(In general: Formazan colour is commonly taken as a measure of viable cells.)

The next assay deals with Staphylococcus aureus. As to the kind of experiment: Antibacterial activity against Staphylococcus aureus ATCC 6538 after 7 hrs by Alamar Blue assay. Format: functional. The note with it: ATCC 6538, 7 h. The method, boiled down: (§2)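 Strains kept in 20% glycerol at −80 °C, grown in MHB 12 h at 37 °C with shaking at 150 rpm, then adjusted to 1 × 10^5 CFU/mL in MHB. Suspension held Alamar Blue (8% v/v) and 2-fold diluted compound in DMSO (4% v/v), final 1.562–100 μg/mL, in triplicate. Incubated 7 h at 37 °C in the dark. MIC is the lowest concentration whose well stays blue.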
On the technique in general: The colour change of resazurin is a common sign of viable cells or microbes.

The subject of another assay is Shigella dysenteriae. Description: Antibacterial activity against Shigella dysenteriae CMCC 51252 after 7 hrs by Alamar Blue assay. Format: functional, organism-based.
A further assay has as its system Bacillus cereus. Description: Antibacterial activity against Bacillus cereus CMCC 63302 after 7 hrs by Alamar Blue assay. In kind it is functional. The following applies: CMCC 63302, 7 h. The gist of the method: as §2
The test system of the next assay is Salmonella typhimurium. As to the kind of experiment: Antibacterial activity against Salmonella typhimurium CMCC 50115 after 7 hrs by Alamar Blue assay. Format: functional, organism-based. The following applies: Salmonella enterica subsp. enterica serovar Typhimurium. The method, boiled down: as §2
For a further assay, the system named is Escherichia coli. As to the kind of experiment: Antibacterial activity against Escherichia coli ATCC 8739 after 7 hrs by Alamar Blue assay. Format: functional, organism-based. The method, boiled down: as §2
In the next assay the test system is A549. Description: Cytotoxicity against human A549 cells assessed as inhibition of cell growth after 72 hrs by MTT assay. Format: functional, cell-based. The following applies: A549, 72 h. The method, boiled down:
as §1

The next assay has as its system HepG2. As to the kind of experiment: Cytotoxicity against human HepG2 cells assessed as inhibition of cell growth after 72 hrs by MTT assay. Format: functional, cell-based. The note with it: HepG2, 72 h. The method, boiled down: as §1

In general, pIC50 refers to the IC50 on a negative log10 scale, so that one unit is a factor of ten. What is called MIC is the smallest concentration in the dilution series that meets the test's criterion for growth inhibition. As to `C=C1CC[C@H]2[C@](C)(COC(C)=O)CCC[C@]2(C)[C@H]1C[C@@]12O[C@@H]1[C@@H](O)C(CO)=CC2=O`, the pIC50 in the assay with HeLa was 4.71; in the assay on A549, 4.74; in the assay with HepG2, 4.56. Further, the values for the MIC against Staphylococcus aureus and against Bacillus cereus were 50 µg/mL (≈ 119 µM) and over 100 µg/mL, respectively. The MIC result in the assay on Shigella dysenteriae, in the assay with Salmonella typhimurium and in the assay on Escherichia coli was “inactive” in each case.
In the assay with Staphylococcus aureus, `CC(C)(O/N=C(\C(=O)N[C@@H]1C(=O)N2C(C(=O)[O-])=C(C[n+]3ccccc3)CS[C@H]12)c1csc(N)n1)C(=O)O` [CEFTAZIDIME] had an MIC of 12.5 µg/mL (≈ 22.9 µM).
With `C[C@@]1(CO)CCC[C@]2(C)[C@H]3C[C@@]45O[C@@H]4C(=O)[C@]4(CO)O[C@@H]4[C@]5(O)CC3=CC[C@@H]12` [HYMENOPSIN B], the values for the pIC50 with HeLa, with A549 and in the assay with HepG2 were 5.35, 5.89 and 5.49, respectively. Moreover, the MIC in the assay on Staphylococcus aureus and against Bacillus cereus was over 100 µg/mL throughout. Besides, the MIC entry in the assay with Shigella dysenteriae, in the assay with Salmonella typhimurium and in the assay on Escherichia coli was “inactive” throughout.
Regarding `C=C1CC[C@H]2[C@](C)(CO)CCC[C@]2(C)[C@H]1C[C@@]12O[C@@H]1[C@@H](O)C(CO)=CC2=O`, the pIC50 in the assay with HeLa is 4.44; in the assay on A549, 4.38; with HepG2, 4.47. Moreover, the MIC stood at 50 µg/mL (≈ 133 µM) in the assay with Staphylococcus aureus and 100 µg/mL (≈ 266 µM) against Bacillus cereus. The MIC entry in the assay with Shigella dysenteriae, with Salmonella typhimurium and with Escherichia coli was “inactive” each time.
Turning to `C=C1CC[C@H]2[C@](C)(CO)CCC[C@]2(C)[C@H]1C[C@]12O[C@H]1[C@@H](O)C(CO)=CC2=O`, the negative logarithm of the IC50 (pIC50) in the assay on HeLa was 4.53; in the assay on A549, 4.40; with HepG2, 4.31. In addition, the MIC turned out to be 50 µg/mL (≈ 133 µM) in the assay on Staphylococcus aureus and 100 µg/mL (≈ 266 µM) against Bacillus cereus. Besides, the MIC result in the assay with Shigella dysenteriae, with Salmonella typhimurium and in the assay with Escherichia coli was “inactive” each time.
`NC[C@H]1O[C@H](O[C@H]2[C@H](O)[C@@H](O[C@H]3O[C@H](CO)[C@@H](O)[C@H](N)[C@H]3O)[C@H](N)C[C@@H]2N)[C@H](O)[C@@H](O)[C@@H]1O` [KANAMYCIN] returned an MIC in the assay on Bacillus cereus of 6.25 µg/mL (≈ 12.9 µM).
For the molecule `COc1cccc2c1C(=O)c1c(O)c3c(c(O)c1C2=O)C[C@@](O)(C(=O)CO)C[C@@H]3O[C@H]1C[C@H](N)[C@H](O)[C@H](C)O1` [DOXORUBICIN], the negative logarithm of the IC50 (pIC50) in the assay on HeLa was 6.33; with A549, 6.16.
For the molecule `C=C1CC[C@H]2[C@](C)(COC(C)=O)CCC[C@]2(C)[C@H]1C[C@]12O[C@H]1[C@H](O)C(CO)=CC2=O`, the pIC50 in the assay on HeLa is 4.72; in the assay on A549, 4.53; with HepG2, 4.42. Moreover, the MIC with Staphylococcus aureus was 100 µg/mL (≈ 239 µM); in the assay on Bacillus cereus, over 100 µg/mL. Moreover, the MIC result in the assay on Shigella dysenteriae, in the assay on Salmonella typhimurium and in the assay with Escherichia coli was “inactive” each time.
As for `C=C1CC[C@H]2[C@](C)(CO)CCC[C@]2(C)[C@H]1CC1=C(O)C(=O)[C@](O)(CO)[C@H](O)[C@H]1O`, the pIC50 in the assay with HeLa, with A549 and in the assay on HepG2 was under 4.30 each time. Moreover, the MIC in the assay on Staphylococcus aureus and in the assay on Bacillus cereus was over 100 µg/mL in each case. For the same molecule, the MIC result in the assay with Shigella dysenteriae, in the assay with Salmonella typhimurium and with Escherichia coli was “inactive” each time.
In the case of `C=C1CC[C@H]2[C@](C)(CO)CCC[C@]2(C)[C@H]1C[C@]12O[C@H]1[C@@H](O)C(CO)=C(Cl)C2=O`, the negative logarithm of the IC50 (pIC50) in the assay on HeLa is 5.10; in the assay on A549, 5.10; with HepG2, 4.82. Besides, the values for the MIC against Staphylococcus aureus and in the assay on Bacillus cereus were 12.5 µg/mL (≈ 30.4 µM) and 25 µg/mL (≈ 60.8 µM), respectively. In addition, the MIC result with Shigella dysenteriae, with Salmonella typhimurium and in the assay with Escherichia coli was “inactive” each time.
